Measured values published in ChEMBL document CHEMBL4011654, “Mitochondria-Targeted Lupane Triterpenoid Derivatives and Their Selective Apoptosis-Inducing Anticancer Mechanisms” (J Med Chem, 2017).
The source made the active and inactive calls. The rule behind the calls is not given here.

What was measured:
[1] = system: HL-60; assay: Cytotoxicity against human HL60 cells assessed as cell growth inhibition after 48 hrs by MTT assay; format: functional, cell-based; details: HL-60, 48 h
Summary of the method: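 Suspension cells seeded at 5000/well (HL-60 in IMDM, K562 in RPMI, both with 10% FBS) and treated. MTT then added for 4 h at 37 °C; plates centrifuged at 3000 rpm for 30 min, medium removed, DMSO added, OD570 read. IC50 taken as concentration giving 50% growth inhibition; triplicate.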

[2] = system: HepG2; assay: Cytotoxicity against human HepG2 cells assessed as cell growth inhibition after 48 hrs by MTT assay; format: functional, cell-based; details: HepG2, 48 h
Summary of the method: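 Adherent cells seeded at 5000/well, left 16−24 h, then exposed 48 h at 37 °C, 5% CO2 in RPMI with 10% FBS. Medium refreshed, MTT added for 4 h at 37 °C, medium removed, formazan dissolved in DMSO, OD570 read. IC50 taken as concentration inhibiting growth by 50%; triplicate.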

[3] = Drug uptake in mitochondria of human K562 cells at 10 uM after 4 hrs by RP-HPLC analysis relative to betulin; format: ADME
Summary of the method: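 K562 exposed to 10 μM compound or betulin for 4 h, washed, mitochondria isolated by kit, pellet extracted twice with dichloromethane/methanol (2:1). Residue assayed by RP-HPLC on C18: betulin in 100% acetonitrile, detection 220 nm; conjugate in 80% acetonitrile with 0.1% formic acid, detection 267 nm. Amounts normalised to protein; n = 3.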

[4] = system: K562; assay: Induction of apoptosis in human K562 cells assessed as early apoptotic cells at 0.4 uM after 48 hrs by Annexin V-FITC/propidium iodide-staining based flow cytometric analysis (reference value: 0.92 to 1.45%); format: functional
Summary of the method: (§1)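 K562 seeded at 4 × 10^5 cells/well, 12 h, then exposed 48 h. Cells washed in ice-cold PBS, suspended in binding buffer, stained with annexin V-FITC and PI for 15 min at room temperature in the dark, and read by flow cytometry within 1 h. Cells counted as early/late apoptotic as % of total; n = 3.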

[5] = system: K562; assay: Induction of apoptosis in human K562 cells assessed as late apoptotic cells at 0.4 uM after 48 hrs by Annexin V-FITC/propidium iodide-staining based flow cytometric analysis (reference value: 2.25 to 2.67%); format: functional; summary of the method: as §1
[6] = system: K562; assay: Induction of apoptosis in human K562 cells assessed as necrotic cells at 0.4 uM after 48 hrs by Annexin V-FITC/propidium iodide-staining based flow cytometric analysis (reference value: 0.13 to 0.27%); format: functional; summary of the method: as §1
[7] = system: K562; assay: Induction of apoptosis in human K562 cells assessed as early apoptotic cells at 0.8 uM after 48 hrs by Annexin V-FITC/propidium iodide-staining based flow cytometric analysis (reference value: 0.92 to 1.45%); format: functional; summary of the method: as §1
[8] = system: K562; assay: Induction of apoptosis in human K562 cells assessed as viable cells at 1.2 uM after 48 hrs by Annexin V-FITC/propidium iodide-staining based flow cytometric analysis (reference value: 95.75 to 96.56%); format: functional; details: K562, 48 h, read-out: Activity; summary of the method: as §1
[9] = system: K562; assay: Induction of apoptosis in human K562 cells assessed as late apoptotic cells at 1.2 uM after 48 hrs by Annexin V-FITC/propidium iodide-staining based flow cytometric analysis (reference value: 2.25 to 2.67%); format: functional; summary of the method: as §1
[10] = system: K562; assay: Decrease in mitochondrial membrane potential in human K562 cells at 1 to 2 uM after 48 hrs by JC-1 staining based fluorescence microscopic analysis; format: functional, cell-based
Summary of the method: (§2)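 K562 seeded at 4 × 10^5 cells/well, after 12 h treated 48 h. Cells washed in ice-cold PBS, loaded with JC-1 ([…]) at 37 °C for 15 min, rinsed, and analysed by flow cytometry (% cells with red aggregates) and fluorescence microscopy (red aggregates vs green monomers).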

[11] = system: K562; assay: Decrease in mitochondrial membrane potential in human K562 cells after 48 hrs by JC-1 staining based flow cytometry; format: functional, cell-based; summary of the method: as §2
[12] = system: K562; assay: Induction of mitochondrial membrane depolarization in human K562 cells assessed as cell with intact mitochondrial membrane potential at 1 uM after 48 hrs by JC-1 staining based flow cytometric analysis (reference value: 97.63 to 97.67%); format: functional; summary of the method: as §2
[13] = system: K562; assay: Induction of mitochondrial membrane depolarization in human K562 cells assessed as cells with mitochondrial membrane potential loss at 1 uM after 48 hrs by JC-1 staining based flow cytometric analysis (reference value: 1.89 to 2.23%); format: functional
[14] = system: K562; assay: Induction of mitochondrial membrane depolarization in human K562 cells assessed as cells with intact mitochondrial membrane potential at 2 uM after 48 hrs by JC-1 staining based flow cytometric analysis (reference value: 97.63 to 97.67%); format: functional; summary of the method: as §2
[15] = system: K562; assay: Induction of mitochondrial membrane depolarization in human K562 cells assessed as cells with mitochondrial membrane potential loss at 2 uM after 48 hrs by JC-1 staining based flow cytometric analysis (reference value: 1.89 to 2.23%); format: functional
[16] = system: K562; assay: Induction of mitochondrial membrane depolarization in human K562 cells assessed as cells with mitochondrial membrane potential loss at 4 uM after 48 hrs by JC-1 staining based flow cytometric analysis (reference value: 1.89 to 2.23%); format: functional
[17] = system: K562; assay: Induction of apoptosis in human K562 cells assessed as upregulation of cleaved PARP up to 4 uM after 48 hrs by Western blot analysis; format: functional, cell-based
[18] = system: K562; assay: Induction of apoptosis in human K562 cells assessed as caspase-9 activation at 4 uM after 48 hrs by Western blot analysis relative to control; format: functional
Summary of the method: (§3)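 K562 treated 48 h, then lysed on ice for 30 min; cytosolic and mitochondrial fractions isolated by kit where needed, protein measured by BCA. 60 μg/lane run on SDS-PAGE, transferred to PVDF, blocked in 5% milk/TBST for 4 h. Probed for cytochrome c, caspase-9, caspase-3 (total/cleaved), PARP; alkaline phosphatase secondary.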

[19] = system: K562; assay: Induction of apoptosis in human K562 cells assessed as caspase-3 activation at 4 uM after 48 hrs by Western blot analysis relative to control; format: functional; summary of the method: as §3
[20] = system: K562; assay: Antitumor activity against CM-Dil-labeled human K562 cells xenografted in wild-type zebrafish embryos assessed as reduction in cell migration at 1 to 2 ug/ml measured after 48 hrs by confocal microscopic analysis; format: functional, cell-based
Summary of the method: (§4)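 K562 cells labelled with CM-Dil, suspended in FBS-free medium at (1 × 107)/mL and microinjected into wild-type zebrafish embryos kept at 28 °C in embryonic medium. After 4 h, embryos with the same injection spot were pooled at 15−20 per well and exposed to compound; Taxol served as positive control. At 48 h, confocal imaging gave fluorescent area (migration) and fluorescence intensity (cell number); n = 15.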

[21] = system: K562; assay: Antitumor activity against CM-Dil-labeled human K562 cells xenografted in wild-type zebrafish embryos assessed as tumor growth inhibition at 1 to 10 ug/ml measured after 48 hrs by confocal microscopic analysis; format: functional, cell-based; summary of the method: as §4
[22] = system: K562; assay: Induction of apoptosis in human K562 cells assessed as decrease in cytochrome c level in mitochondria up to 4 uM after 48 hrs by Western blot analysis; format: functional, cell-based; summary of the method: as §3
[23] = system: K562; assay: Induction of apoptosis in human K562 cells assessed as increase in cytosolic cytochrome c level up to 4 uM after 48 hrs by Western blot analysis; format: functional, cell-based; summary of the method: as §3
[24] = system: K562; assay: Induction of apoptosis in human K562 cells after 48 hrs by Annexin V-FITC/propidium iodide-staining based flow cytometric analysis; format: functional, cell-based; summary of the method: as §1

fold change (FC) [3]: 3.4
Compound: C=C(C)[C@@H]1CC[C@]2(COC(=O)CCCC[P+](c3ccccc3)(c3ccccc3)c3ccccc3)CC[C@]3(C)[C@H](CC[C@@H]4[C@@]5(C)CC[C@H](O)C(C)(C)[C@@H]5CC[C@]43C)[C@@H]12.[Br-]
IC50 [1]: 600 nM | IC50 [2]: 1090 nM | Activity [4]: 6.68% | Activity [5]: 4.67% | Activity [6]: 0.53% | Activity [7]: 12.51% | viability at 1.2 µM [8]: 45.3% | Activity [9]: 38.25% | Activity [10]: Active | Activity [11]: Dose-dependent effect | Activity [12]: 93.08% | Activity [13]: 6.47% | Activity [14]: 82.54% | Activity [15]: 17.08% | Activity [16]: 61.4% | Activity [17]: Active | fold change (FC) [18]: 1.5 | fold change (FC) [19]: 2.1 | Activity [20]: Active | TGI [21]: Active | Activity [22]: Active | Activity [23]: Active | Activity [24]: Dose-dependent effect
